Experimental data as given in ChEMBL document CHEMBL4043182, “On the synthesis of quinone-based BODIPY hybrids: New insights on antitumor activity and mechanism of action in cancer cells” (Bioorg Med Chem Lett, 2017).

Key:
[1] = tested on: PC-3; assay: Antiproliferative activity against human PC3 cells after 72 hrs by MTT assay; format: functional, cell-based; conditions: PC-3, 72 h
In short: (§1)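 MTT reduction: cancer lines plated at 0.7×10^5 to 0.3×10^6 cells/well, V79 and L929 fibroblasts at 0.5×10^5 cells/well. Compounds in DMSO (0.1%) were given for 24 h at 0.04–40.92 µM or 72 h at 0.04–8.19 µM. Fresh medium with 0.5 mg/mL MTT was added for 3 h, then formazan was dissolved in DMSO and read at 595 nm as % of control. IC50 came from nonlinear regression with 95% CI. Doxorubicin (0.001–1.06 µM) was the positive control. Triplicate, ≥3 repeats.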

[2] = tested on: SF-295; assay: Antiproliferative activity against human SF295 cells after 72 hrs by MTT assay; format: functional, cell-based; conditions: SF-295, 72 h; in short: as §1
[3] = tested on: MDA-MB-435; assay: Antiproliferative activity against human MDA-MB-435 cells after 72 hrs by MTT assay; format: functional, cell-based; conditions: MDA-MB-435, 72 h; in short: as §1
[4] = tested on: SW-620; assay: Antiproliferative activity against human SW620 cells after 72 hrs by MTT assay; format: functional, cell-based; conditions: SW-620, 72 h; in short: as §1
[5] = tested on: HCT-116; assay: Antiproliferative activity against human HCT116 cells after 72 hrs by MTT assay; format: functional, cell-based; conditions: HCT-116, 72 h; in short: as §1
[6] = tested on: L929; assay: Antiproliferative activity against mouse L929 cells after 72 hrs by MTT assay; format: cell-based; conditions: L929, 72 h; in short: as §1
[7] = tested on: V79; assay: Antiproliferative activity against chinese hamster V79 cells after 72 hrs by MTT assay; format: cell-based; conditions: Cricetulus griseus, V79, 72 h; in short: as §1
[8] = tested on: PC-3; assay: Cytotoxicity against human PC3 cells after 24 hrs in presence of GSH-OEt by MTT assay; format: functional, cell-based; conditions: PC-3, 24 h
In short: (§2)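 24 h MTT exposure (0.04–40.92 µM in 0.1% DMSO), with or without co-treatment with GSH ethyl ester (15 mM) to gauge the ROS contribution. MTT was 0.5 mg/mL for 3 h, with formazan dissolved in DMSO and absorbance at 595 nm expressed as % of control. Triplicate, repeated at least three times.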

[9] = tested on: SF-295; assay: Cytotoxicity against human SF295 cells after 24 hrs in presence of GSH-OEt by MTT assay; format: functional, cell-based; conditions: SF-295, 24 h; in short: as §2
[10] = tested on: HCT-116; assay: Cytotoxicity against human HCT116 cells after 24 hrs in presence of GSH-OEt by MTT assay; format: functional, cell-based; conditions: HCT-116, 24 h; in short: as §2
[11] = tested on: L929; assay: Cytotoxicity against mouse L929 cells after 24 hrs in presence of GSH-OEt by MTT assay; format: cell-based; conditions: L929, 24 h; in short: as §2
[12] = tested on: PC-3; assay: Cytotoxicity against human PC3 cells after 24 hrs in absence of GSH-OEt by MTT assay; format: functional, cell-based; conditions: PC-3, 24 h; in short: as §2
[13] = tested on: SF-295; assay: Cytotoxicity against human SF295 cells after 24 hrs in absence of GSH-OEt by MTT assay; format: functional, cell-based; conditions: SF-295, 24 h; in short: as §2
[14] = tested on: HCT-116; assay: Cytotoxicity against human HCT116 cells after 24 hrs in absence of GSH-OEt by MTT assay; format: functional, cell-based; conditions: HCT-116, 24 h; in short: as §2
[15] = tested on: L929; assay: Cytotoxicity against mouse L929 cells after 24 hrs in absence of GSH-OEt by MTT assay; format: cell-based; conditions: L929, 24 h; in short: as §2

Row | IC50 [1] [µM] | IC50 [3] [µM] | IC50 [4] [µM] | IC50 [5] [µM] | Structure (SMILES) | IC50 [2] [µM] | IC50 [6] [µM] | IC50 [7] [µM] | IC50 [8] [µM] | IC50 [9] [µM] | IC50 [10] [µM] | IC50 [11] [µM] | IC50 [12] [µM] | IC50 [13] [µM] | IC50 [14] [µM] | IC50 [15] [µM]
1 | > 7.83 | > 7.83 | > 7.83 | > 7.83 | CC1(C)CC(n2cc(CNc3ccc4n3[B-](F)(F)[N+]3=C(Cl)C=CC3=C4c3ccccc3)nn2)C2=C(O1)C(=O)c1ccccc1C2=O (stereo unspecified) | > 7.83 | > 7.83 | > 7.83 | > 40 | > 40 | > 40 | > 40 | > 40 | > 40 | > 40 | > 40
2 | 0.05 | 0.94 | 0.29 | – | COc1cccc2c1C(=O)c1c(O)c3c(c(O)c1C2=O)C[C@@](O)(C(=O)CO)C[C@@H]3O[C@H]1C[C@H](N)[C@H](O)[C@H](C)O1 [DOXORUBICIN] | 0.45 | 0.22 | 0.25 | – | – | – | – | – | – | – | –
3 | > 8.1 | > 8.1 | > 8.1 | > 8.1 | CC1(C)OC2=C(C(=O)c3ccccc3C2=O)C1n1cc(CNC2=[N+]3C(=C(c4ccccc4)c4ccc(Cl)n4[B-]3(F)F)C=C2)nn1 (stereo unspecified) | > 8.1 | > 8.1 | > 8.1 | > 40 | > 40 | > 40 | > 40 | > 40 | > 40 | > 40 | > 40
